Reference: ChEMBL document CHEMBL1255300, “Pharmacodynamics of the antibacterial effect and emergence of resistance to tomopenem, formerly RO4908463/CS-023, in an in vitro pharmacokinetic model of Staphylococcus aureus infection” (Antimicrob Agents Chemother, 2008)
In brackets after ≈: the same amount, converted by molar mass. Activity calls are given as the source filed them. The rule behind the calls is not given here.

Tests used:
Staphylococcus aureus [1] = assay: Antibacterial activity against methicillin-resistant Staphylococcus aureus 33827 infected in in vitro pharmacokinetic model assessed as time required to 99.9% killing at 1500 mg, iv every 8 hrs using 10^6 CFU/ml inoculum; format: functional
Summary of the method: (§1)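 Single-compartment dilutional in vitro PK model, 10% Mueller-Hinton broth, 37°C, stirred, dilution 132 ml/h. […] Inoculum 10^6 CFU/ml (added 45 min pre-dose) or 10^8 CFU/ml (run overnight). Viable counts by spiral plating, beta-lactamase neutralization, detection limit 10^2 CFU/ml. At least triplicate.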

Staphylococcus aureus [2] = assay: T>MIC for 4-log drop in count in methicillin-resistant Staphylococcus aureus 33827 in in vitro pharmacokinetic model after 24 hrs using 10^8 CFU/ml inoculum; format: functional
Serum = assay: Drug level in human serum at 1400 mg; format: ADME, cell-free
Staphylococcus aureus [3] = assay: Antibacterial activity against methicillin-resistant Staphylococcus aureus 33820 infected in in vitro pharmacokinetic model assessed as time required to 99.9% killing at 1500 mg, iv every 8 hrs using 10^6 CFU/ml inoculum; format: functional
Staphylococcus aureus [4] = assay: AUBKC (0 to 24 hrs) in methicillin-resistant Staphylococcus aureus 33922 infected in in vitro pharmacokinetic model at 1500 mg, iv every 8 hrs using 10^6 CFU/ml inoculum; format: functional
Summary of the method: (§2)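 Single-compartment dilutional in vitro PK model at 37°C in 10% Mueller-Hinton broth, stirred, flow 132 ml/h. […] Inoculum 10^6 CFU/ml added 45 min before dosing, or 10^8 CFU/ml run overnight. Viable counts with β-lactamase neutralisation. AUBKC by log-linear trapezoidal rule, at least triplicate.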

Staphylococcus aureus [5] = assay: AUBKC (0 to 24 hrs) in methicillin-resistant Staphylococcus aureus 33827 infected in in vitro pharmacokinetic model at 1500 mg, iv every 8 hrs using 10^6 CFU/ml inoculum; format: functional; summary of the method: as §2
Staphylococcus aureus [6] = assay: AUBKC (0 to 48 hrs) in methicillin-resistant Staphylococcus aureus 33820 infected in in vitro pharmacokinetic model at 750 mg, iv every 8 hrs using 10^6 CFU/ml inoculum; format: functional; summary of the method: as §2
Staphylococcus aureus [7] = assay: Antibacterial activity against methicillin-sensitive Staphylococcus aureus 5956 by broth dilution method; format: functional
Staphylococcus aureus [8] = assay: Antibacterial activity against methicillin-resistant Staphylococcus aureus 33815 by broth dilution method; format: functional
Summary of the method: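 Standard CLSI broth dilution MIC.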

Staphylococcus aureus [9] = assay: Antibacterial activity against methicillin-resistant Staphylococcus aureus 33815 infected in in vitro pharmacokinetic model assessed as time required to 99.9% killing at 750 mg, iv every 8 hrs using 10^8 CFU/ml inoculum; format: functional
Summary of the method: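 T99 and T99.9 were taken as the times for the count to fall 99% or 99.9% from time 0, using serial viable counts over 48 h. Inoculum was 10^8 CFU/ml, grown overnight in the model before dosing.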

Staphylococcus aureus [10] = assay: AUBKC (0 to 24 hrs) in methicillin-resistant Staphylococcus aureus 33827 infected in in vitro pharmacokinetic model at 750 mg, iv every 8 hrs using 10^8 CFU/ml inoculum; format: functional; summary of the method: as §2
Staphylococcus aureus [11] = assay: AUBKC (0 to 48 hrs) in against methicillin-resistant Staphylococcus aureus 33815 infected in in vitro pharmacokinetic model at 750 mg, iv every 8 hrs using 10^8 CFU/ml inoculum; format: functional; summary of the method: as §2
Staphylococcus aureus [12] = assay: AUBKC (0 to 48 hrs) in methicillin-resistant Staphylococcus aureus 33827 infected in in vitro pharmacokinetic model at 1500 mg, iv every 8 hrs using 10^8 CFU/ml inoculum; format: functional; summary of the method: as §2
Staphylococcus aureus [13] = assay: Antibacterial activity against methicillin-sensitive Staphylococcus aureus 5956 assessed as viable count at 2 times of MIC after 24 hrs using 10^6 CFU/ml inoculum; format: functional, organism-based
Staphylococcus aureus [14] = assay: Antibacterial activity against methicillin-resistant Staphylococcus aureus 33922 assessed as viable count at 2 times of MIC after 24 hrs using 10^6 CFU/ml inoculum; format: functional, organism-based
Staphylococcus aureus [15] = assay: T>MIC in methicillin-resistant Staphylococcus aureus 33815 infected in vitro pharmacokinetic model at 750 mg, iv every 8 hrs; format: functional
Staphylococcus aureus [16] = assay: Antibacterial activity against methicillin-resistant Staphylococcus aureus 33827 in in vitro pharmacokinetic model assessed as viable count at 6 times of MIC; format: functional
Summary of the method: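 Population analysis before drug exposure (time 0). Model samples were plated on nutrient agar without drug and with tomopenem at 2×, 4× and 6× MIC (10% MHB MIC), and growth was recorded as log CFU/ml. Detection limit 2 log10.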

Staphylococcus aureus [17] = assay: Antibacterial activity against methicillin-resistant Staphylococcus aureus 33921 infected in in vitro pharmacokinetic model assessed as reduction in viable count at 750 mg, iv every 8 hrs measured after 12 hrs using 10^6 CFU/ml inoculum; format: functional; summary of the method: as §1
Staphylococcus aureus [18] = assay: Antibacterial activity against methicillin-resistant Staphylococcus aureus 33820 infected in in vitro pharmacokinetic model assessed as reduction in viable count at 750 mg, iv every 8 hrs measured after 12 hrs using 10^6 CFU/ml inoculum; format: functional
Summary of the method: (§3)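 Single-compartment dilutional in vitro PK model, 37°C, stirred, in 10% Mueller-Hinton broth. […] Inoculum 10^6 CFU/ml from a 24-h plate culture was added 45 min before dosing. Viable counts by spiral plating on nutrient agar with β-lactamase neutralization. Log change was taken from time 0; detection limit 10^2 CFU/ml; at least triplicate.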

Staphylococcus aureus [19] = assay: Antibacterial activity against methicillin-resistant Staphylococcus aureus 33827 infected in in vitro pharmacokinetic model assessed as reduction in viable count at 750 mg, iv every 8 hrs measured after 24 hrs using 10^6 CFU/ml inoculum; format: functional; summary of the method: as §1
Staphylococcus aureus [20] = assay: Antibacterial activity against methicillin-resistant Staphylococcus aureus 33922 infected in in vitro pharmacokinetic model assessed as reduction in viable count at 750 mg, iv every 8 hrs measured after 36 hrs using 10^6 CFU/ml inoculum; format: functional
Staphylococcus aureus [21] = assay: Antibacterial activity against methicillin-resistant Staphylococcus aureus 33820 infected in in vitro pharmacokinetic model assessed as reduction in viable count at 750 mg, iv every 8 hrs measured after 36 hrs using 10^6 CFU/ml inoculum; format: functional; summary of the method: as §3
Staphylococcus aureus [22] = assay: Antibacterial activity against methicillin-resistant Staphylococcus aureus 33815 infected in in vitro pharmacokinetic model assessed as reduction in viable count at 750 mg, iv every 8 hrs measured after 36 hrs using 10^6 CFU/ml inoculum; format: functional; summary of the method: as §3
Staphylococcus aureus [23] = assay: T>MIC for 1-log drop in count in methicillin-resistant Staphylococcus aureus 33820 in in vitro pharmacokinetic model after 24 hrs using 10^6 CFU/ml inoculum; format: functional
Staphylococcus aureus [24] = assay: T>MIC for 2-log drop in count in methicillin-resistant Staphylococcus aureus 33922 in in vitro pharmacokinetic model after 24 hrs using 10^6 CFU/ml inoculum; format: functional
Staphylococcus aureus [25] = assay: T>MIC for 3-log drop in count in methicillin-resistant Staphylococcus aureus 33815 in in vitro pharmacokinetic model after 24 hrs using 10^6 CFU/ml inoculum; format: functional
Staphylococcus aureus [26] = assay: T>MIC for 4-log drop in count in methicillin-resistant Staphylococcus aureus 33922 in in vitro pharmacokinetic model after 24 hrs using 10^8 CFU/ml inoculum; format: functional
Staphylococcus aureus [27] = assay: Antibacterial activity against methicillin-resistant Staphylococcus aureus 33827 infected in in vitro pharmacokinetic model assessed as reduction in viable count at 1500 mg, iv every 8 hrs measured after 36 hrs using 10^6 CFU/ml inoculum; format: functional; summary of the method: as §1

SMILES: C[C@@H](O)[C@H]1C(=O)N2C(C(=O)O)=C(S[C@H]3C[C@@H](C(=O)N4CC[C@H](NC(=O)CNC(=N)N)C4)N(C)C3)[C@H](C)[C@H]12 [TOMOPENEM]
- Time (Staphylococcus aureus [1]): 12 h
- fT>MIC (Staphylococcus aureus [2]): 79.1%
- Drug uptake (Serum): 100 mg/L
- Time (Staphylococcus aureus [3]): 12 h
- AUBC (Staphylococcus aureus [4]): 16.9 log10CFU/ml.hr
- AUBC (Staphylococcus aureus [5]): 28.1 log10CFU/ml.hr
- AUBC (Staphylococcus aureus [6]): 28.6 log10CFU/ml.hr
- MIC (Staphylococcus aureus [7]): 0.06 µg/mL (≈ 0.112 µM)
- MIC (Staphylococcus aureus [8]): 16 µg/mL (≈ 29.8 µM)
- Time (Staphylococcus aureus [9]): 24 h
- AUBC (Staphylococcus aureus [10]): 77.4 log10CFU/ml.hr
- AUBC (Staphylococcus aureus [11]): 119 log10CFU/ml.hr
- AUBC (Staphylococcus aureus [12]): 93.5 log10CFU/ml.hr
- Activity (Staphylococcus aureus [13]): inactive
- Activity (Staphylococcus aureus [14]): inactive
- fT>MIC (Staphylococcus aureus [15]): 73%
- log10CFU/ml (Staphylococcus aureus [16]): <2
- log10CFU/ml (Staphylococcus aureus [17]): 3.6
- log10CFU/ml (Staphylococcus aureus [18]): 3.9
- log10CFU/ml (Staphylococcus aureus [19]): 3.6
- log10CFU/ml (Staphylococcus aureus [20]): 4
- log10CFU/ml (Staphylococcus aureus [21]): 4.2
- log10CFU/ml (Staphylococcus aureus [22]): 4.2
- fT>MIC (Staphylococcus aureus [23]): 9.9%
- fT>MIC (Staphylococcus aureus [24]): 5.4%
- fT>MIC (Staphylococcus aureus [25]): 17.1%
- fT>MIC (Staphylococcus aureus [26]): 15%
- log10CFU/ml (Staphylococcus aureus [27]): 4
